From PubChem BioAssay
NPR1 activator = GC-A (human) enzyme activation; P16066; HEK293 GC-A cells, cGMP TR-FRET, EC30 ANP; 0% at EC30 ANP, 100% saturating ANP; activation, % at 10 µM; hit rate 0.14% among 370,000; in the data active means activation above about 40%
Target sequence (P16066 whole entry, looked up): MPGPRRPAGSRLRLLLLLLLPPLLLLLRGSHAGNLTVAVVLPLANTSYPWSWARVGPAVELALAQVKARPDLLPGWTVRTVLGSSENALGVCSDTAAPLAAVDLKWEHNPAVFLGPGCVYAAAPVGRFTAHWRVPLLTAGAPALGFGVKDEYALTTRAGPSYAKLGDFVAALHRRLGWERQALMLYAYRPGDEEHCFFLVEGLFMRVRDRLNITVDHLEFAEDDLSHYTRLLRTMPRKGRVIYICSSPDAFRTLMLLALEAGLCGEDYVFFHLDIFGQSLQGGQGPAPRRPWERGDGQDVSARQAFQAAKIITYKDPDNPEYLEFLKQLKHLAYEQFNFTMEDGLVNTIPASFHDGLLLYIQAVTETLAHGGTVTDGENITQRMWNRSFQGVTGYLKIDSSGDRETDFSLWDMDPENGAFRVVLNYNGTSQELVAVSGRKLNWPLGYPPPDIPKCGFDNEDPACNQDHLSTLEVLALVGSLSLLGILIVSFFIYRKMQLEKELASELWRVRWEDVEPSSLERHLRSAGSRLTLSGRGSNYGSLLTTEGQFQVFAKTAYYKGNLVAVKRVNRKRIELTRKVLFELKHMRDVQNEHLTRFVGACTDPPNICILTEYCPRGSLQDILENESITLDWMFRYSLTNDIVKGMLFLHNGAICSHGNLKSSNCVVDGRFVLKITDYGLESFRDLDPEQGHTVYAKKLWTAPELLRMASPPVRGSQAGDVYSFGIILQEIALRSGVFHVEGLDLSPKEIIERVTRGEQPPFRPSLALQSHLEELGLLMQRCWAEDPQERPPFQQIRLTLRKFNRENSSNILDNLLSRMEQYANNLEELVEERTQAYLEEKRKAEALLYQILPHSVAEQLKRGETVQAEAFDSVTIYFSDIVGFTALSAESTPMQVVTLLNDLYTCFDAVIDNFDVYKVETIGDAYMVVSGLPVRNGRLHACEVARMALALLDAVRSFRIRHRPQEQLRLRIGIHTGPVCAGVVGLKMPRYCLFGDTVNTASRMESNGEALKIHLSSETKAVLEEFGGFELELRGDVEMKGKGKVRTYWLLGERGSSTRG
Vif inh = HIV Vif inhibition; HEK293T cells, Vif self-association by quenched fluorescence, imaging, 24 h; inhibition, % at 7.49 µM; hit rate 0.35% among 340,000; AID 602346; in the data active means inhibition above about 50%, passing the limit was not always enough
GC-B act = GC-B (human) receptor activation; HEK293-GC-B cells, CNP EC30, cGMP TR-FRET; 0% at EC30 CNP, 100% saturating CNP; hit rate 0.11% among 370,000; activation, % at 10 µM;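 active means activation at 10 µM reaching about 35% in either raw or pattern-adjusted values, limit read from the data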
CaV13 FRET inh = Primary screen for inhibitors of IQ motif and Ca2+-dependent inactivation inhibitor domain binding in CACNA1D, Förster resonance energy transfer in living cells, …; HEK cells, CFP/YFP FRET ICDI-IQ, plate reader, 10 min; percent FRET-ratio fall versus neutral wells; inhibition, % at 12.3 µM; hit rate 0.098% among 340,000; AID 743397;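 active means mean replicate inhibition of at least 30% and at least 1% of replicates passing that level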;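 further: 0% = median of the neutral control wells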
XiGFP reactiv = activators of X-chromosome reactivation in mouse fibroblasts; AID 743238; XiGFP mouse fibroblasts, % GFP-positive cells imaging, 3 d; cells co-treated with 5-aza-dC sensitizer; scaled so ellipticine positive control = 100%; activation, % at 7.58 µM; hit rate 0.055% among 360,000;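 active means mean normalized replicate activation at least 10% and every replicate at or above 10%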;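 further: 0% = median of on-plate neutral control wells and 100% = ellipticine 6 µM median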
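System: XiGFP fibroblasts, SV40-immortalized. Medium: DMEM plus 5-aza-dC sensitizer. Doses: single point. Timing: 3 d treatment, 15 min room-temperature fixation. Control set: ellipticine 6 µM.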
N-glyco inh = blocks N-linked glycosylation in D54 reporter cells | AID 588692 | hit rate 0.23% among 360,000 | D54 ERlucT glycosylation luciferase reporter, 24 h; percent of 100 nM tunicamycin response | reporter increase, % at 12.5 µM;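 active means mean luciferase reporter signal, scaled so untreated is 0 and the glycosylation-blocking control 100, at or above a set limit in every replicate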;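 further: luciferase carries N-glycosylation sites so blocking glycosylation raises the light; 0% = median of neutral control wells and 100% = median of 100 nM tunicamycin wells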
The depositor's hits bear a star; / = not tested or not shown; + = active, no number; ! = not active in a repeat. This is a sample that favours compounds with a hit; in the whole collection about 0.7% have one here.

SMILES	NPR1 activator	Vif inh	GC-B act	CaV13 FRET inh	XiGFP reactiv	N-glyco inh
CC(C)C#Cc1cnc2c(c1)C(=O)N([C@H](C)CO)C[C@H](C)[C@H](CN(C)C(=O)Cc1ccccn1)O2	/	/	/	/	-1	/
CCOc1ccc(-c2c(C(=O)N/N=C/c3cccs3)nnn2-c2nonc2N)cc1	0	82*	0	-4	0	1
CCn1c2ccccc2c2cc(NC(=O)CNCc3ccccc3OC)ccc21	-8	4	-3	-7	0	29*
CCNC(=S)N/N=C/c1sc(N2CCCCC2)nc1-c1cccs1	1	69*	2	-6	0	-4
Cc1oc(/N=C/c2ccc(O)cc2O)c(C#N)c1C	-3	-13	-7	+	0	3
O=C(C[C@H]1C[C@H]2c3cc(NC(=O)C4CCOCC4)ccc3O[C@H]2[C@@H](CO)O1)NCc1ccccn1	/	/	/	/	1	/
C[C@@H]1CN([C@H](C)CO)S(=O)(=O)c2ccc(-c3cccnc3)cc2O[C@H]1CN(C)CC1CCOCC1	/	/	/	/	0	/
CC1CCCC(NC(=O)CCN2C(=O)COc3ccccc32)C1C (stereo not drawn)	-3	50*	-7	-4	0	0
Cn1cnc([N+](=O)[O-])c1Oc1ccc2ccccc2c1	6	-19	16	-5	0	47*
COc1ccc(OC)c(-n2c(SCC(=O)Nc3cccc(S(N)(=O)=O)c3)nc3ccccc3c2=O)c1	33	9	37*	-2	0	-4
CC(Nc1nc(-c2cccnc2)nc2ccccc12)c1ccccc1 (stereo not drawn)	12	6	14	-10	0	38*
COc1ccc(NC(=O)C2CCC(CNS(=O)(=O)c3cccs3)CC2)cc1 (stereo not drawn)	3	-1	0	31*	0	-1
Oc1cccc2c3c(oc12)CCCC3	2	70*	-4	-13	0	-1
COc1cccc(C(=O)Nc2ccc3c(c2)C(=O)N(C)C[C@H](OC)[C@@H](C)CN(C(C)=O)[C@H](C)CO3)c1	/	/	/	/	0	/
CC=Cc1ccc2n(c1=O)C[C@H]1[C@H](CO)[C@@H](C(=O)NCC3CCCCC3)[C@@H]2N1C(=O)CC (mixture of isomers)	/	/	/	/	0	/
O=C(COC(=O)c1ccc([N+](=O)[O-])o1)NC1CCCC1	-1	22	6	-6	0	1
C[C@H](CO)N1C[C@H](C)[C@H](CN(C)Cc2ccncc2)Oc2ccc(NS(=O)(=O)c3ccc(Cl)cc3)cc2CC1=O	/	/	/	/	-1	/
COCC(=O)N(C)C[C@@H]1Oc2cc(C#C[C@H](C)O)ccc2S(=O)(=O)N([C@H](C)CO)C[C@@H]1C	/	/	/	/	3	/
COc1cccc(-c2cnc3c(c2)C(=O)N([C@@H](C)CO)C[C@H](C)[C@@H](CN(C)Cc2ccc(C(=O)O)cc2)O3)c1	/	/	/	/	-1	/
CC(=NNc1nc2ccccc2o1)c1ncccn1	-16	-11	-4	-7	0	-11
Cc1ccc(C(=O)OCC(=O)NC(C)C)cc1S(=O)(=O)N1CCOCC1	-1	4	4	-6	0	2
Cc1nc(Nc2nc(-c3ccccc3)cc(=O)[nH]2)nc2ccccc12	-3	-22	0	-5	/	103*
CCCCN(C(=O)CCC(=O)O)C1CC(=O)N(c2ccc(OCCC)cc2)C1=O (stereo not drawn)	-11	-5	-13	-5	/	0
Cc1noc(C)c1NC(=O)N[C@@H]1C=C[C@@H](CC(=O)N2CCCCC2)O[C@H]1CO	/	/	/	/	0	/
COc1ccc(CNC(=O)c2cc(C3CC3)nc3c2cnn3C(C)C)cc1OC	6	-4	8	-5	0	1
SMILES	NPR1 activator	Vif inh	GC-B act	CaV13 FRET inh	XiGFP reactiv	N-glyco inh
COc1ccccc1-c1ccc2c(c1)O[C@@H](CN(C)CC1CC1)[C@H](C)CN([C@@H](C)CO)S2(=O)=O	/	/	/	/	-1	/
CN1CCN(C(=O)c2cnn3c(C(F)(F)F)cc(-c4cccs4)nc23)CC1	6	1	6	-20	0	1
Cc1cccn2c(=O)c3cc(C(=O)NCCc4ccccc4)c(=N)n(Cc4ccco4)c3nc12	20	-4	9	-3	0	6
CCCOc1ccc(/C=C2\SC(N)=NC2=O)cc1OC	0	-6	6	-3	0	6
Cc1ccc(NC(=O)/C=C/c2ccc([N+](=O)[O-])s2)c(C)c1	11	/	8	-16	37*	-19
Nc1c(C(=O)Nc2ccc(Cl)c(C(=O)O)c2)sc2nc3c(cc12)CCCC3	5	/	-3	/	0	-4
CCOC(=O)c1c(C)[nH]c(C)c1C(=O)COC(=O)C1CC(=O)N(CCc2ccccc2)C1 (stereo not drawn)	-2	51*	-7	-6	0	4
COC(=O)N(C)C[C@@H]1OCc2cn(nn2)CCCC(=O)N([C@@H](C)CO)C[C@@H]1C	/	/	/	/	0	/
O=c1[nH]c(=O)c2nc(-c3ccc(Cl)cc3)cnc2[nH]1	2	5	-7	100*	0	3
Cc1cc(NC(=O)COC(=O)COc2ccc(C(=O)c3ccccc3)cc2)no1	64*	10	-1	-1	/	1
COC(=O)c1ccc(Oc2coc3cc(OCc4cnn(-c5ccccc5)c4)ccc3c2=O)cc1	0	142*	0	-5	/	3
Nc1ncnc2c1ncn2C1OC(CO)C2OC21 (stereo not drawn)	2	-5	2	-10	0	0
CC(=O)Nc1ccc(C(=O)OCC(=O)NCc2cccs2)cc1	-1	0	68*	-3	0	2
Cc1ccc(S(=O)(=O)N2CCCCC2C(=O)O)cc1 (stereo not drawn)	1	5	2	-13	0	0
Nc1ncnc2c1ncn2C1OC(COP(=O)(O)O)C(O)C1O (stereo not drawn)	1	66*	2	-5	0	2
CCC(=O)c1ccc(OCC(=O)OCC(=O)N2CCc3ccccc32)cc1	-2	/	-5	-6	0	3
CCOC(=O)c1ccccc1NC(=O)COC(=O)c1ccc(OCC(=O)N2CCOCC2)c(OCC)c1	24	1	35*	-6	0	1
NC(=S)N/N=C1\CC(c2ccc3c(c2)OCCO3)Oc2ccc(F)cc21 (stereo not drawn)	32	0	42*	-4	0	3
